EBNA-1 inh: blocks EBNA-1 binding to DNA; EBNA-1 DNA binding, fluorescence polarization; inhibition, % at 14.8 µM; 300,000 compounds, 0.34% hits; in the data active means inhibition above about 28%
NS3 helicase inh: HCV NS3 helicase inhibition | NS3 helicase DNA unwinding, Cy5 molecular beacon fluorescence | inhibition, % at 10.9 µM | 290,000 compounds, 0.56% hits;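 active means inhibition above the mean of all tested compounds plus 3 SD, set per campaign, cut at about 35% in these data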
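System: NS3 helicase fragment of HCV / Schedule: 1 h at 25 °C / Control set: DMSO alone as 0% and 110 µM thioflavine S as 100% / Reagent: Cy5/quencher beacon DNA duplex and ATP to start / Technique: Cy5 fluorescence / Replication: singlicate / Evaluation: % inhibition of end-to-start signal ratio versus controls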
ZTA counter: ZTA (EBV) inhibition in EBNA-1 counter-screen; 320,000 compounds, 0.15% hits; ZTA-DNA binding, fluorescence polarization; inhibition, % at 11 µM; P03206; in the data active means inhibition above about 33%
HCV core dimer: HCV core protein dimerization inhibition; TR-FRET GST/Flag-core106 dimerization, 1536-well; inhibition, % at 5 µM; 300,000 compounds, 0.33% hits; AID 1899;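 active means inhibition above the mean of all tested compounds plus 3 SD, set per screening campaign, cut at about 45% in these data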
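System: GST-tagged and Flag-tagged HCV core protein residues 1-106 / Input: core106 proteins, GST 13.5 nM and Flag 17 nM / Buffer or medium: KF-containing HEPES buffer, pH 7.45, DTT, CHAPS, BSA / Probe or stimulus: Eu-anti-GST and XL665-anti-Flag labelled anti-tag antibodies / Schedule: 4 h, 22.5 °C incubation / Technique: TR-FRET 671 and 617 nm emission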
GPR7 antag: human neuropeptides B/W receptor 1 antagonism; P48145; AID 1861; inhibition, % at 4.4 µM; GPR7-expressing cells, fluorescence antagonist assay; 290,000 compounds, 1.1% hits; in the data active means inhibition above about 16%, passing the limit was not always enough;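 further: cells stimulated with the agonist NPW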
Target sequence (P48145 whole entry, looked up): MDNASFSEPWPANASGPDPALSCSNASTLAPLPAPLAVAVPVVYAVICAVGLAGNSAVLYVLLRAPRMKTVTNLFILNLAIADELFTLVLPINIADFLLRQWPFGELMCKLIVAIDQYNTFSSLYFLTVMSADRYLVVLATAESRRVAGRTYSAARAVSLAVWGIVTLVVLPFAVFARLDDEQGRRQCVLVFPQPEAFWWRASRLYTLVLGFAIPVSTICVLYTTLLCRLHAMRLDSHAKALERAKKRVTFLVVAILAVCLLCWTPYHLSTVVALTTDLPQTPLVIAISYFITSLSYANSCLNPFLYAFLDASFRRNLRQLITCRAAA
EBV gp42 inh: blocks Epstein-Barr virus glycoprotein 42 binding. Fluorescence polarization binding assay, mP read-out. 220,000 compounds, 0.42% hits. Q1HVG2. inhibition, % (tested at 21.74 µM); in the data active means inhibition above about 50%
Target sequence (Q1HVG2 whole entry, looked up): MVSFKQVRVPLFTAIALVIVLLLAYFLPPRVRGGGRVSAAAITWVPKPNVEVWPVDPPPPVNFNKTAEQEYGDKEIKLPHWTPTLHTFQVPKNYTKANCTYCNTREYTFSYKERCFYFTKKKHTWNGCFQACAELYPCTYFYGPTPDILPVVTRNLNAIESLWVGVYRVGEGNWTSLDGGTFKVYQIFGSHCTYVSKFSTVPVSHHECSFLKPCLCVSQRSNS
Hits are given with their value; - = inactive; . = no result shown. Shown are actives, neighbours in structure and some others; about 2.3% of the full set was active somewhere.

SMILES	EBNA-1 inh	NS3 helicase inh	ZTA counter	HCV core dimer	GPR7 antag	EBV gp42 inh
COCCn1c(Cc2ccccc2)nnc1SCC(=O)NC1CC1	-	-	-	-	-	.
Cc1cc(C)cc(-n2c3nc4ccccc4nc3c3c(=O)n(Cc4ccco4)cnc32)c1	-	43	-	60	-	-
CCNC(=S)N=Nc1c(O)[nH]c2ccc([N+](=O)[O-])cc12	-	-	-	-	-	-
COc1cc(OC)cc(C(=O)N2CCN(Cc3ccccc3Br)CC2)c1	-	-	-	-	-	-
Cc1nc2ccccc2n2c(O)c(CC(=O)O)cc12	-	-	-	-	-	129.1
O=C(c1ccco1)N(CCC(c1ccccc1)c1ccco1)Cc1ccc(F)cc1 (centres undefined)	-	-	-	-	-	-
CCn1c(=O)c(C(=O)CN2CCc3ccccc32)c(N)n(Cc2ccccc2)c1=O	-	-	-	50.9	-	-
O=C(O)CCC1c2cc3c4cc2OC2Oc5cc6c(cc51)C(CCC(=O)O)c1cc5c7cc1OC(O6)c1cc6cc(c1)Oc1cc(cc(C(=O)O)c1)Oc1cc8cc(c1)C(Oc1cc(c(cc1C5CCC(=O)O)C3CCC(=O)O)OC(O4)c1cc(cc(c1)Oc1cc(cc(C(=O)O)c1)O8)Oc1cc(cc(C(=O)O)c1)Oc1cc(cc2c1)Oc1cc(cc(C(=O)O)c1)O6)O7 (centres undefined)	102.0	.	105.5	60.7	.	.
O=c1c2ccccc2cnn1Cc1ccc(Br)cc1F	-	-	-	-	-	.
CC1C/C(=C/c2ccco2)C(=O)/C(=C/c2ccco2)C1 (centres undefined)	-	-	-	-	-	-
CCOc1ccc2c(c1)sc(N)[n+]2Cc1cc(C)cc2cccnc12	-	-	-	-	35.4	-
CC(=O)[C@@H]1[C@@H]2C(=O)N(c3ccc(F)c(Cl)c3)C(=O)[C@@H]2C2c3ccccc3C=CN21 (some centres undefined)	-	-	-	-	-	-
O=C(Nc1ccc(Br)cc1Cl)c1cnccn1	-	-	-	68	-	-
CCSc1nc2sc3c(c2c(=O)[nH]1)CCCC3	-	-	-	-	-	65.8
CC(C)=CCC/C(C)=C/CCC(C)NCCN1CCNCC1 (centres undefined)	-	-	-	-	24.5	-
Cc1noc(C)c1S(=O)(=O)N(CC(=O)NC1CCC(C)CC1)c1ccc(C(C)C)cc1 (centres undefined)	-	-	-	-	-	.
Cc1onc(-c2ccccc2)c1C(=O)Nc1nc(-c2ccccc2)cs1	-	-	-	54.0	-	-
O=C(NCCc1ccccc1)c1ccc2nc(-c3ccco3)c(-c3ccco3)nc2c1	-	-	-	65	-	55
CCC(=O)N/N=C/c1ccc(-c2ccc([N+](=O)[O-])cc2)o1	-	-	-	-	-	-
CC(=O)Nc1cccc(C2=CC(c3ccco3)n3ncnc3N2)c1 (centres undefined)	-	-	-	-	-	130
Fc1ccc(-c2onc3ccc(C4OCCO4)cc23)cc1	-	-	-	-	-	-
CCOC(=O)C1CCN(C(c2cccnc2)c2c(NC(=O)c3ccco3)sc(C)c2C)CC1 (centres undefined)	-	-	-	-	27	-
Cc1ccc(N2C(=O)c3cccc4c(N)ccc(c34)C2=O)c2cccnc12	-	-	-	-	19	-
COc1ccccc1OCc1nnc(SCC(=O)Nc2nnc(C3CC3)s2)n1C	-	-	-	-	-	.
Cc1cccc(CCNC(=O)CCc2nnc(CCc3ccccc3)o2)n1	-	-	-	-	-	-
SMILES	EBNA-1 inh	NS3 helicase inh	ZTA counter	HCV core dimer	GPR7 antag	EBV gp42 inh
Fc1ccccc1CSc1nnc(-c2cnccn2)n1Cc1ccco1	-	-	-	-	-	-
Cc1ccc(N/C(N)=N/c2nc(C)cc(N3CCCCC3)n2)c(C)c1	-	-	-	-	26.8	-
CCOC(=O)Cn1c2ccc(OC)cc2c2nc3ccccc3nc21	-	-	-	-	-	63.9
N#Cc1c(NC(=O)CN2CCN(S(=O)(=O)c3ccc4c(c3)OCCO4)CC2)sc2c1CCC2	-	-	-	71	-	-
CC(C)CC(=O)c1c[nH]c(C(=O)NCc2ccc(F)cc2)c1	-	-	-	-	-	.
Cc1ccc(NC(=O)c2ccc(Cl)c(NC(=O)c3cccs3)c2)cc1	-	-	-	-	-	.
Cn1c(SCC(=O)NC(=O)NCc2ccco2)nnc1-c1ccccc1	-	-	-	56.6	-	-
O=C1Nc2ccccc2/C1=C/C(=O)c1cccs1	-	-	-	-	25.8	-
CCOC(=O)N1CCN(C(=O)c2cn(-c3ccc(C)c(C)c3)c(=O)c3ccccc23)CC1	.	-	.	.	75	-
Fc1ccc(C2N(c3ccccc3)C(=S)N3CCCN23)cc1 (centres undefined)	-	-	-	-	-	-
Cc1nn(C)c(C)c1CN(C)C(=O)C1(C)CC1(Br)Br (centres undefined)	-	-	-	-	-	-
CCOC(=O)Cn1c(=O)oc2cc(S(=O)(=O)NC3CCCc4ccccc43)ccc21 (centres undefined)	-	-	-	-	27.8	-
CC(=O)Nc1ccc(NC(=S)NC(=O)c2oc3ccccc3c2C)cc1	-	-	-	-	-	-
O=C(/C=C/c1cn(-c2ccccc2)nc1-c1cccnc1)c1ccco1	-	-	-	61.8	-	-
CCCCOc1ccc(Br)cc1CSC(=N)N	.	-	.	.	75	-
COc1ccc(C(C(=O)NC2CCCC2)N(C(=O)c2snc(-c3ccc(F)cc3)c2N)c2ccc(OC)cc2)cc1 (centres undefined)	-	-	-	48	-	-
CCNC(=O)COC(=O)c1ccc(-n2nc(C)cc2C)cc1	-	-	-	-	-	-
CC1=CC(=C(C#N)c2nc3ccccc3s2)C=C(C)N1CC1CCCO1 (centres undefined)	-	-	-	-	-	155.2
O=C(COc1ccccc1Cl)c1ccc[nH]1	-	-	-	67.3	-	57.4
CC1CC(=O)N(CC(=O)NCc2ccc(F)cc2)c2ccccc2S1(=O)=O (centres undefined)	-	-	-	-	-	.
